Legend:
[1] = Volume of distribution in CD-1 mouse at 5 mg/kg, iv by LC-MS-MS analysis; format: ADME, organism-based; design: dose 5 mg/kg, route intravenous; conditions: in vivo
Procedure, shortened: (§1)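 Female CD-1 mice, single i.v. injection of 5 mg/kg (1 mg/ml) in pH 3.5 HCl/citrate formulation. Blood from three animals at 0.02–24 h; heparinized plasma extracted and quantified by LC-MS-MS (LLOQ 9.2 ng/ml). Noncompartmental analysis of the mean concentration-time profile.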

[2] = Cmax in Wistar rat at 24.8 mg/kg, po by LC-MS-MS analysis; format: ADME, organism-based; design: dose 24.8 mg/kg, route oral; conditions: in vivo
Procedure, shortened: (§2)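 Female Wistar rats, fasted overnight until 4 h post-dose, given 24.8 mg/kg orally in pH 3.5 HCl/citrate solution. Serial blood sampling from groups of three, 0.17–48 h. Plasma quantified by LC-MS-MS (LLOQ 9.2 ng/ml). Noncompartmental fit of mean profile; bioavailability from dose-corrected AUC ratio versus i.v.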

dengue virus type 1 = assay: Antiviral activity against Dengue virus 1 MY10245 infected in human A549 cells by CFI assay; format: functional, organism-based
Procedure, shortened: (§3)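 CFI assay: A549 cells seeded 2 × 10^4/well, infected next day (MOI 0.3 for DENV-2) with compound-virus mixture for 1 h, then refed with compound-containing medium. On day 2 cells were methanol-fixed at 4°C and intracellular E protein detected by ELISA (4G2 primary, HRP anti-mouse secondary). EC50 is the average of two independent experiments.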

[3] = Volume of distribution at steady state Wistar rat at 5.9 mg/kg, iv by LC-MS-MS analysis; format: ADME, organism-based; design: dose 5.9 mg/kg, route intravenous; conditions: in vivo, read-out: Vdss
Procedure, shortened: (§4)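 Female Wistar rats given 5.9 mg/kg i.v. in pH 3.5 HCl/citrate formulation. Serial blood from groups of three rats, 0.17–48 h. Heparinized plasma extracted with acetonitrile-methanol-acetic acid, LC-MS-MS quantification (LLOQ 9.2 ng/ml); noncompartmental analysis of mean profile.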

[4] = Clearance in Wistar rat at 5.9 mg/kg, iv by LC-MS-MS analysis; format: ADME, organism-based; design: dose 5.9 mg/kg, route intravenous; conditions: in vivo; procedure, shortened: as §4
A549 [5] = assay: Cytotoxicity against human A549 cells up to 25 uM after 48 hrs by MTT assay; format: functional, cell-based
[6] = Tmax in Wistar rat at 24.8 mg/kg, po by LC-MS-MS analysis; format: ADME, organism-based; design: dose 24.8 mg/kg, route oral; conditions: in vivo; procedure, shortened: as §2
[7] = Half life in Wistar rat at 5.9 mg/kg, iv by LC-MS-MS analysis; format: ADME, organism-based; design: dose 5.9 mg/kg, route intravenous; conditions: in vivo; procedure, shortened: as §4
dengue virus type 2 [8] = assay: Antiviral activity against Dengue virus 2 NGC infected in human A549 cells after 2 days by CFI assay in presence of 2 mg/ml alpha-1-acid glycoprotein; format: functional, organism-based; conditions: A549, 48 h
Procedure, shortened: (§5)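 Modified CFI: A549 cells infected with DENV-2 New Guinea C (MOI 0.3) for 1 h without compound. Inoculum then replaced with medium containing compound dilutions plus the stated HSA and/or AGP. On day 2, cells methanol-fixed and intracellular E protein detected by ELISA (4G2 primary, HRP anti-mouse secondary); EC50 derived.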

dengue virus type 2 [9] = assay: Antiviral activity against Dengue virus 2 NGC infected in human A549 cells after 2 days by CFI assay in presence of 40 mg/ml human serum albumin and 2 mg/ml alpha-1-acid glycoprotein; format: functional, organism-based; conditions: A549, 48 h; procedure, shortened: as §5
dengue virus type 2 [10] = assay: Antiviral activity against Dengue virus 2 MY10340 infected in human A549 cells by CFI assay; format: functional, organism-based; procedure, shortened: as §3
dengue virus type 2 [11] = assay: Antiviral activity against Dengue virus 2 NGC infected in human PBMC cells by plaque assay; format: functional, organism-based
[12] = Oral bioavailability in CD-1 mouse at 25 mg/kg by LC-MS-MS analysis; format: ADME, organism-based; conditions: in vivo
Procedure, shortened: (§6)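 Female CD-1 mice dosed orally at 25 mg/kg, formulated at 2.5 mg/ml in 0.1 N HCl (1.5 equimolar), pH 3.5 with NaOH, topped off with 100 mM citrate pH 3.5. Blood taken from three animals per time point, 0.08–24 h. Plasma acetonitrile-methanol-acetic acid extract analysed by LC-MS-MS (LLOQ 9.2 ng/ml). Mean profile fitted noncompartmentally; F from dose-corrected p.o./i.v. AUC.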

[13] = Oral bioavailability in Wistar rat at 24.8 mg/kg by LC-MS-MS analysis; format: ADME, organism-based; conditions: in vivo; procedure, shortened: as §2
[14] = Tmax in CD-1 mouse at 25 mg/kg, po by LC-MS-MS analysis; format: ADME, organism-based; design: dose 25 mg/kg, route oral; conditions: in vivo; procedure, shortened: as §6
Rattus norvegicus = assay: AUC (0 to infinity) in Wistar rat at 24.8 mg/kg, po by LC-MS-MS analysis; format: ADME, organism-based, Plasma; design: time infinity, dose 24.8 mg/kg, route oral; conditions: in vivo; procedure, shortened: as §2
A549 [15] = assay: Cytotoxicity against human A549 cells up to 12.5 uM after 48 hrs by MTT assay; format: functional, cell-based
dengue virus type 3 = assay: Antiviral activity against Dengue virus 3 MY22366 infected in human A549 cells by CFI assay; format: functional, organism-based; procedure, shortened: as §3
A549 [16] = assay: Cytotoxicity against human A549 cells at >= 25 uM after 48 hrs by MTT assay; format: cell-based; conditions: a549, 48 h
dengue virus type 4 = assay: Antiviral activity against Dengue virus 4 MY22713 infected in human A549 cells by CFI assay; format: functional, organism-based; procedure, shortened: as §3
[17] = Clearance in CD-1 mouse at 5 mg/kg, iv by LC-MS-MS analysis; format: ADME, organism-based; design: dose 5 mg/kg, route intravenous; conditions: in vivo; procedure, shortened: as §1
dengue virus type 2 [18] = assay: Antiviral activity against Dengue virus 2 NGC infected in human A549 cells after 2 days by CFI assay in presence of 40 mg/ml human serum albumin; format: functional, organism-based; conditions: A549, 48 h; procedure, shortened: as §5
Mus musculus = assay: AUC (0 to infinity) in CD-1 mouse at 25 mg/kg, po by LC-MS-MS analysis; format: ADME, organism-based, Plasma; design: time infinity, dose 25 mg/kg, route oral; conditions: in vivo; procedure, shortened: as §6
[19] = Cmax in CD-1 mouse at 25 mg/kg, po by LC-MS-MS analysis; format: ADME, organism-based; design: dose 25 mg/kg, route oral; conditions: in vivo; procedure, shortened: as §6
[20] = Half life in CD-1 mouse at 5 mg/kg, iv by LC-MS-MS analysis; format: ADME, organism-based; design: dose 5 mg/kg, route intravenous; conditions: in vivo; procedure, shortened: as §1
dengue virus type 2 [21] = assay: Antiviral activity against Dengue virus 2 NGC infected in human A549 cells by CFI assay; format: functional, organism-based; procedure, shortened: as §3

## C#C[C@@]1(O)[C@H](O)[C@@H](CO)O[C@H]1n1cc(C(N)=O)c2c(N)ncnc21
[1]
  Vd: 0.26 L/kg
[2]
  Cmax: 270 nM
Dengue virus type 1
  EC50: 2270 nM
[3]
  Vd: 2.71 L/kg
[4]
  clearance: 8.98 mL/min/kg
A549 [5]
  Activity: Not toxic
[6]
  Tmax: 0.17 h
[7]
  half-life: 8.33 h
Dengue virus type 2 [8]
  EC50: 2520 nM
Dengue virus type 2 [9]
  EC50: 4640 nM
Dengue virus type 2 [10]
  EC50: 1620 nM
Dengue virus type 2 [11]
  EC50: 5000 nM
[12]
  bioavailability: 1%
[13]
  bioavailability: 2%
[14]
  Tmax: 1 h
Rattus norvegicus
  AUC: 3.15 µM·h
A549 [15]
  Activity: Not toxic
Dengue virus type 3
  EC50: 1940 nM
A549 [16]
  Activity: Non-toxic
Dengue virus type 4
  EC50: 6990 nM
[17]
  clearance: 21.9 mL/min/kg
Dengue virus type 2 [18]
  EC50: 4760 nM
Mus musculus
  AUC: 0.42 µM·h
[19]
  Cmax: 270 nM
[20]
  half-life: 1.31 h
Dengue virus type 2 [21]
  EC50: 2610 nM

Reference: ChEMBL document CHEMBL1629704, “Inhibition of dengue virus by an ester prodrug of an adenosine analog” (Antimicrob Agents Chemother, 2010)
